# E-sel inducer: E-selectin induction on HUVECs; activation, % at 7.58 µM; P16581; AID 686992; hit rate 0.37% among 260,000; HUVEC E-selectin immunofluorescence imaging; normalized: neutral wells 0, TNF-alpha wells 100;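 active means mean E-selectin-positive cell signal at least 10% of the positive control, reached in at least 60% of replicates, without over 20% cell loss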
#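 Test system: HUVEC | Signal: Immunofluorescence imaging | Read-out: Percent E-selectin-positive cells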
# Ecoli rRNA inh: inhibits bacterial ribosomal RNA function over humanized ribosomes | hit rate 1.6% among 350,000 | GFP signal change (wild-type ribosome), % (concentration not given with the values) | E. coli WT GFP vs humanized-ribosome RFP mutants, fluorescence, 24 h; stronger effect = lower value; DMSO median 0, no signal -100;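 active means significant combined selectivity score with lowered wild-type GFP, culture density cut under 30%, mutant RFP and density less affected; inactive means any of these conditions unmet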
# AF4-AF9 inh: inhibitors of human MLL-AF4/AF9 interaction; AlphaScreen, biotin-AF4 peptide binding to FLAG-AF9; inhibition, % at 10 µM; P42568; AID 651704; hit rate 0.47% among 350,000;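 active means every replicate reaching a set inhibition limit, whatever the replicate mean, cut at about 25% in these data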
# ERAP1 HTS inh: blocks human ERAP1 aminopeptidase activity; hit rate 0.15% among 340,000; inhibition, % at 10.7 µM; AID 652197; recombinant ERAP1, Leu-AMC fluorescence, 60 min; Q9NZ08;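 active means mean replicate inhibition of at least 30%, or all replicates individually reaching that 30% level; inactive means mean below 30% and not every replicate reaching it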
# SIRT5 block: sirtuin-5 (human) deacylase inhibition | Q9NXA8 | inhibition, % at 15 µM | Purified SirT5, succinyl-peptide AMC, trypsin-coupled fluorescence | AID 652115 | hit rate 1.1% among 330,000; in the data active means inhibition above about 15%
# S100A4 MyoIIA: blocks human S100A4 binding to myosin IIA peptide; hit rate 0.14% among 360,000; S100A4/TAMRA-MyoIIA peptide fluorescence polarization; inhibition, % at 10.7 µM; P26447;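 active means mean inhibition of at least 70% across replicates, with every replicate also reaching that level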
#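 Material: human S100A4 monomer with TAMRA-labelled myosin IIA peptide; buffer or medium: HEPES pH 7.2 with CaCl2, KCl, NaCl, DTT, Triton; compound dosing: one concentration per compound; schedule: 5 min incubation before reading; benchmarks: neutral control DMSO, positive control TFP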
# Numbers stand for hits; – = inactive; ? = inconclusive; · = no result given. The list is not random: actives were taken first. Their share in the collection is about 3.4%.
SMILES,E-sel inducer,Ecoli rRNA inh,AF4-AF9 inh,ERAP1 HTS inh,SIRT5 block,S100A4 MyoIIA
CS(=O)(=O)Nc1ccc2c(c1)[C@H]1C[C@H](CC(=O)NCc3cccnc3)O[C@H](CO)[C@H]1O2,–,–,–,–,–,–
C=CCNC(=O)c1ccccc1NC(=O)c1ccc(Cl)c(S(=O)(=O)Nc2ccccc2)c1,·,-36.4,–,–,–,–
O=C1CCCC(O)=C1N=Nc1ccc(C(=O)O)cc1,·,–,–,–,33,–
Cn1nc(CSc2ccccc2)c(C=O)c1Cl,–,–,–,–,15,–
CN(C)CCCN(C(=O)c1ccco1)c1nc(-c2ccc(Cl)cc2)cs1,–,–,26.2,–,–,–
C[C@H]1CN([C@@H](C)CO)C(=O)c2cc(NC(=O)Nc3ccc(C(F)(F)F)cc3)ccc2O[C@H]1CN(C)Cc1ccc(Oc2ccccc2)cc1,–,–,–,–,–,–
CC(=O)C[C@@H]1OC[C@H](Cc2ccccc2)N1S(=O)(=O)c1ccc(C)cc1,–,-28,–,–,–,–
COc1ccc(S(=O)(=O)Nc2ccc3c(c2)C(=O)N([C@H](C)CO)C[C@@H](C)[C@@H](CN(C)S(=O)(=O)c2ccc(Cl)cc2)O3)cc1,–,–,–,–,20,–
C[C@H]1CN([C@@H](C)CO)S(=O)(=O)c2ccc(C#CC3CC3)cc2O[C@@H]1CN(C)C(=O)c1ccncc1,–,–,–,–,–,–
COc1ccc(C(C)=O)cc1CSc1nnc(-c2ccccc2O)n1-c1ccccc1,·,-27,–,–,–,–
Cc1cc(F)ccc1S(=O)(=O)N1CCCCC1CCNC(=O)C(=O)NCc1ccccn1 (centres undefined),75,–,–,–,–,–
COc1cccc(OC)c1OCC(=O)Nc1ccc(S(=O)(=O)N2CCCC2)cc1,·,-33.7,–,–,–,–
COc1cccc(/C=C2\Oc3cc(OCC(=O)N4CCCC4)ccc3C2=O)c1OC,·,-24,–,–,–,–
O=C(CCN1CCCCC1)N[C@H]1CC[C@H](CC(=O)N2CCC(Cc3ccccc3)CC2)O[C@@H]1CO,–,–,–,–,38.5,–
O=C(/C=C/c1ccco1)NC(=S)Nc1cccc(C(=O)O)c1,–,–,–,–,22.4,–
CC(=O)Nc1cccc(NC(=O)CSc2nnc(NC(=O)c3ccco3)s2)c1,–,–,–,–,–,–
COc1ccc(S(=O)(=O)Nc2ccc3c(c2)C(=O)N([C@H](C)CO)C[C@@H](C)[C@@H](CN(C)Cc2ccc(Cl)c(Cl)c2)O3)cc1,29,–,–,–,19,–
C[C@H](CO)N1C[C@H](C)[C@@H](CN(C)Cc2ccccc2C(F)(F)F)OCc2ccccc2-c2ccccc2C1=O,·,·,–,–,30,–
COc1ccc(S(=O)(=O)Nc2ccc3c(c2)C(=O)N([C@H](C)CO)C[C@H](C)[C@@H](CN(C)C)O3)cc1,–,–,–,–,–,–
CCOC(=O)c1ccc(NC(=O)CNNC(=O)COc2ccccc2C)cc1,·,-29.2,–,–,–,–
COc1ccc2c3c([nH]c2c1)[C@H](CO)N(Cc1ccccc1)CC31CCN(CC2CC2)CC1,–,–,26.1,–,·,–
O=C(O)CSC1CC(=O)N(c2ccc(F)cc2)C1=O (centres undefined),–,–,–,–,–,–
O=S(=O)(c1ccc(F)cc1)N1CCCCN2[C@H](CO)[C@H](c3ccc(C#CC4CCCC4)cc3)[C@H]2C1,·,·,–,–,22.1,–
COc1ccccc1NC(=O)N(C)C[C@@H]1OCc2ccccc2-c2c(n(C)c3ccccc23)C(=O)N([C@@H](C)CO)C[C@H]1C,–,–,–,–,–,–
COc1ccc2nc(C)cc(N3CCC(C(N)=O)CC3)c2c1,–,–,–,–,–,–
SMILES,E-sel inducer,Ecoli rRNA inh,AF4-AF9 inh,ERAP1 HTS inh,SIRT5 block,S100A4 MyoIIA
COc1ccc(CNC(=O)Nc2ccc([N+](=O)[O-])cc2)cc1,–,–,–,–,–,–
CCC(=O)N1C[C@@H](C)[C@@H](OC)CN(C)C(=O)c2cc(NC(=O)c3cnccn3)ccc2OC[C@H]1C,–,–,·,·,·,·
C[C@@H]1CN([C@@H](C)CO)C(=O)Cc2cc(NC(=O)CCCCCC(=O)Nc3ccccc3N)ccc2O[C@@H]1CN(C)Cc1ccc(Oc2ccccc2)cc1,–,–,–,–,26.0,–
Cc1noc(C)c1NC(=O)Nc1ccc2c(c1)C(=O)N([C@H](C)CO)C[C@@H](C)[C@@H](CN(C)S(=O)(=O)c1cn(C)cn1)OCCCC[C@H](C)O2,–,–,–,–,–,–
O=C(C[C@H]1CC[C@@H]2[C@H](COC[C@@H](O)CN2Cc2nccs2)O1)NCc1ccc(Cl)cc1,–,–,–,–,–,–
Cc1cc(C(=O)COC(=O)c2ccc[nH]c2=O)c(C)n1-c1ccccc1F,–,–,–,·,–,–
Cc1cnc(C)c(N2CCN(Cc3nc(-c4cccc(F)c4F)oc3C)CC2)n1,–,–,–,–,–,–
Cc1noc(C)c1S(=O)(=O)N(C)C[C@@H]1OCCCC[C@@H](C)Oc2ccc(NC(=O)C3CCCCC3)cc2C(=O)N([C@H](C)CO)C[C@H]1C,–,–,–,–,–,–
Cc1cc(C)c(C#N)c(SCS(=O)Cc2ccc(Cl)cc2)n1 (centres undefined),·,-44,–,–,–,–
C[C@@H]1CN([C@@H](C)CO)C(=O)c2cc(NS(C)(=O)=O)ccc2O[C@@H](C)CCCCO[C@@H]1CN(C)Cc1ccc(C(F)(F)F)cc1,–,–,·,·,·,·
COc1ccc(/C=C/C(=O)OCC(=O)c2ccc[nH]2)cc1,·,–,–,–,–,–
CCN(CC(=O)Nc1cccc(OC)c1)CC(=O)Nc1ccccc1C,·,–,–,–,–,–
O=C(NCCc1ccccc1)C1C(=O)Nc2ccccc2C(=O)N1C1CCCCC1 (centres undefined),207,–,–,·,–,–
COc1ccc(NC(=O)Nc2ccc3c(c2)C(=O)N([C@H](C)CO)C[C@@H](C)[C@H](CN(C)Cc2ccc4c(c2)OCO4)OCCCC[C@H](C)O3)cc1,–,–,?,–,–,–
COc1ccc2c3c(n(C)c2c1)[C@@H](CO)N(C(=O)CN(C)C)CC31CCN(S(C)(=O)=O)CC1,–,–,–,–,–,–
CSc1ccccc1NC(=O)Nc1cccc(Cl)c1,·,-27.9,–,–,–,–
COc1ccc(NC(=O)N(C)C[C@@H]2Oc3ccc(N(C)C)cc3C(=O)N([C@H](C)CO)C[C@@H]2C)cc1,–,–,–,–,–,–
O=C(Nc1cccc(F)c1)N1CC(=O)N2[C@@H](CO)[C@@H](c3ccc(Br)cc3)[C@@H]2C1,–,–,–,–,–,–
C[N+]1(C2CCC3CCCC2C3O)CCCCC1 (centres undefined),·,–,–,46,–,–
C[C@@H]1CN([C@@H](C)CO)S(=O)(=O)c2ccc(C#C[C@@H](C)O)cc2O[C@@H]1CN(C)C(=O)Nc1ccccc1,–,–,–,–,–,–
Cc1cc(C(=O)COC(=O)c2ccc(O)cc2)c(C)n1-c1ccccc1F,·,-29,–,–,–,–
O=C1c2ccccc2CCC12N=NCC2c1ccc(Br)cc1 (centres undefined),–,·,·,·,·,·
O=C1C(=Cc2cn(-c3ccccc3)nc2-c2ccc(OCc3ccc(Cl)cc3)cc2)SC(=S)N1CCS(=O)(=O)O,–,–,–,–,37,–
